The list is not random: actives were taken first. Their share in the collection is about 3.3%.
XiGFP reactiv – activators of X-chromosome reactivation in mouse fibroblasts; XiGFP mouse fibroblasts, % GFP-positive cells imaging, 3 d; cells co-treated with 5-aza-dC sensitizer; scaled so ellipticine positive control = 100%; activation, % at 7.58 µM; 360,000 tested, 0.055% active; AID 743238;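 active = mean normalized replicate activation at least 10% and every replicate at or above 10%; inconclusive = only one of the two criteria met; inactive = mean below 10% and not all replicates reach 10%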
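Material: SV40-immortalized XiGFP fibroblast cells, line 68-5-11 | Buffer or medium: DMEM containing 5-aza-dC | Dosing: One concentration, pinned | Times: 3 d treatment, 15 min room-temperature fixation | Controls: Ellipticine 6 µM positive control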
E-sel inducer – E-selectin induction on HUVECs | activation, % at 7.58 µM | HUVEC E-selectin immunofluorescence imaging; normalized: neutral wells 0, TNF-alpha wells 100 | 260,000 tested, 0.37% active | P16581;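 active = mean E-selectin-positive cell signal at least 10% of the positive control, reached in at least 60% of replicates, without over 20% cell loss; inconclusive = no rule given, readout overlaps actives, possibly toxicity-flagged; inactive = the rest, including those meeting only one limit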
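Assay system: HUVEC primary endothelial cells. Input: 3,000 HUVEC seeded per well. Doses: one compound dose added by pin transfer. Read-out basis: % PE-positive cells. Benchmarks: TNF-alpha high, DMSO low. Detection: immunofluorescence imaging. Buffer or medium: EGM-2, gelatin.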
Statin myotox sup – suppressors of simvastatin-induced myotoxicity in C2C12 myotubes | ATP luminescence, 48 h; scaled: DMSO 0, geranylgeraniol control 100 | rescue of ATP level, % at 7.49 µM | 330,000 tested, 0.78% active;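 active = mean ATP rescue above about 67%, or every replicate alone reaching that limit, limit read from the data, passing the limit was not always enough; inconclusive = no clear call, values can overlap the other calls; inactive = mean under the limit and some replicate under it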;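 also: myotubes were challenged with 10 µM simvastatin during compound exposure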
FGF22 binding – FGF22 (human) thermal shift binding. AID 651658. recombinant FGF22 thermal shift, SYPRO orange fluorescence; percent of sucrose octasulfate shift, DMSO zero. activity (Tm shift, normalised), % at 9.99 µM. 340,000 tested, 1.5% active. Q9HCT0;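 active = mean Tm shift, scaled 0 neutral to 100 positive control, at about 1.3% or above, every replicate too, limit read from the data; inconclusive = no clear call, values can overlap the other calls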
Target sequence (Q9HCT0 whole entry, looked up): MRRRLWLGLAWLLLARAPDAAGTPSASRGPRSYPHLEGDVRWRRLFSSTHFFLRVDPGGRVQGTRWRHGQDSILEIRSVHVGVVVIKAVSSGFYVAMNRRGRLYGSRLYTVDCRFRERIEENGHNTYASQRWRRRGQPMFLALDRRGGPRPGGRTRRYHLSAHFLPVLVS
PglD DTNB – inhibitors of Campylobacter jejuni PglD acetyltransferase; purified PglD enzyme, DTNB colorimetric CoA detection; inhibition, % at 12.5 µM; 360,000 tested, 0.098% active; AID 602405; in the data active = inhibition above about 16%, passing the limit was not always enough; inconclusive = no clear call, values can overlap the other calls
DENV2 CPE – protects cells from dengue virus 2 cytopathic effect | DENV2-infected cells, cytopathic effect rescue, plate reader | CPE inhibition, % at 9.99 µM | 350,000 tested, 1.7% active; in the data active = CPE inhibition above about 20%, passing the limit was not always enough; inconclusive = no clear call, values can overlap the other calls; tested in BHK-21 cells
Numbers stand for hits; – = inactive; ? = inconclusive; · = no result given.

SMILES	XiGFP reactiv	E-sel inducer	Statin myotox sup	FGF22 binding	PglD DTNB	DENV2 CPE
CCC(=O)N1CC2(C1)CN(C(=O)CN1CCOCC1)[C@H](CO)c1[nH]c3cc(OC)ccc3c12	–	–	·	–	·	30
CN(C)C1=NC[C@H](Cc2ccccc2)N1CCC1CCCC1	–	–	–	–	–	–
O=C(CNC(=O)c1ccncc1)N/N=C/c1ccc(Br)cc1	–	·	–	–	·	–
O=C(CN1C(=O)CSc2ccccc21)Nc1ccccc1C(=O)N1CCOCC1	·	·	90	·	–	·
O=C(C1CC1)N1CC2(C1)[C@H](c1ccccc1)[C@@H](CO)N2Cc1nccs1	–	–	·	–	·	37
C[C@@H]1CN([C@H](C)CO)C(=O)c2cc(NC(=O)CCC(F)(F)F)ccc2O[C@@H](C)CCCCO[C@H]1CN(C)C(=O)Nc1cccc2ccccc12	–	–	·	–	–	–
O=C(C1CCC1)N1C[C@H]2[C@@H](c3ccccc31)[C@H](CO)N2C(=O)Cc1ccccn1	–	–	–	–	–	33
O=S(=O)(c1ccccc1F)N1CC[C@H]2[C@H](CO)Nc3ccc(-c4cccc(F)c4)cc3[C@H]21	–	–	–	–	–	29
CCOC(=O)CSc1nnc(CSc2nc3sc4c(c3c(=O)[nH]2)CCC4)n1-c1ccccc1	·	·	–	·	–	·
CC(C)(C)c1ccc(N/N=C(\C#N)S(=O)(=O)C(C)(C)C)cc1	–	·	·	–	·	–
COc1ccc(S(=O)(=O)Nc2ccc3c(c2)C(=O)N([C@@H](C)CO)C[C@@H](C)[C@@H](CN(C)Cc2ccc4c(c2)OCO4)OCCCC[C@H](C)O3)cc1	–	–	90	–	–	22
CCCN(C)C[C@@H]1Oc2cc(C#Cc3cccnc3)ccc2S(=O)(=O)N([C@@H](C)CO)C[C@H]1C	–	–	–	–	–	–
COCC(=O)N(C)C[C@@H]1Oc2cc(C#Cc3ccccc3)ccc2S(=O)(=O)N([C@H](C)CO)C[C@H]1C	–	–	–	–	–	–
Cc1ccc(S(=O)(=O)Nc2cccc3c2O[C@@H](CN(C)CC2CC2)[C@H](C)CN([C@@H](C)CO)C3=O)cc1	–	–	–	–	–	–
COc1ccc(-c2nn(-c3ccccc3)cc2N)cc1	–	·	·	44	·	–
C#CCC(NC(=O)c1ccc(C#N)cc1)C(=O)NCCC (stereo not given)	–	–	–	–	–	–
O=C(C[C@H]1CC[C@@H]2[C@H](COC[C@H](O)CN2C(=O)Cc2ccccc2)O1)NC1CCC1	–	–	–	–	–	–
C[C@@H]1CCCCO[C@@H](CN(C)S(=O)(=O)c2ccc(Cl)cc2)[C@@H](C)CN([C@@H](C)CO)C(=O)c2cc(NC(=O)Nc3ccc(F)cc3)ccc2O1	–	·	·	–	–	29
O=C(N[C@@H]1CC[C@@H](CC(=O)N2CCCCC2)O[C@H]1CO)c1cccc(F)c1	–	–	–	–	–	–
O=C(O)c1ccc(Cn2c(SCc3cc(=O)n4cc(Br)ccc4n3)nc3ccsc3c2=O)cc1	–	–	·	43.4	·	–
C[C@@H]1CN([C@H](C)CO)C(=O)c2ccccc2-c2ccccc2CO[C@@H]1CN(C)Cc1ccc(-c2ccccc2)cc1	–	–	·	–	·	–
O=C(O)c1ccc(CS(=O)(=O)Cc2ccccc2F)o1	–	·	·	–	·	–
CNC[C@H]1Oc2ncc(C#Cc3ccccc3F)cc2C(=O)N([C@@H](C)CO)C[C@H]1C	–	–	–	–	–	70.9
O=C(C[C@H]1C[C@@H]2c3cc(NC(=O)C4CCC4)ccc3O[C@@H]2[C@H](CO)O1)NCc1cc(F)ccc1F	–	–	–	–	–	–
COc1ccccc1N1CCN(C(=O)CCN2C(=O)c3cccc4cccc(c34)C2=O)CC1	–	·	·	45	·	–
SMILES	XiGFP reactiv	E-sel inducer	Statin myotox sup	FGF22 binding	PglD DTNB	DENV2 CPE
CC(C)(C)c1ccc(OCCC(=O)OCC(=O)NC2CC2)cc1	–	·	–	–	–	–
Nc1ccccc1C#Cc1ccccc1	–	–	–	–	–	110.1
CO[C@H]1CN(C)C(=O)c2cc(NC(=O)c3ccc(F)cc3)ccc2OC[C@@H](C)N(C(C)=O)C[C@H]1C	–	–	–	–	–	–
O=C(c1ccncc1)N1CC2(C1)[C@@H](c1ccccc1)[C@H](CO)N2C(=O)CC1CC1	–	–	·	–	·	–
C[C@@H]1CN([C@@H](C)CO)C(=O)c2cc(NC(=O)Cc3ccccc3)ccc2O[C@@H](C)CCCCO[C@@H]1CN(C)S(=O)(=O)c1ccc(Cl)cc1	–	–	·	–	–	–
Cn1c(N)c(C(=O)N2CCN(c3ccccc3)CC2)c(=O)n(C)c1=O	–	·	–	–	–	37
CCC(=O)N1[C@@H]2c3ccc(-c4cccc(F)c4)c(=O)n3C[C@@H]2[C@@H](CO)[C@@H]1C(=O)OC	–	–	–	–	–	76
Cc1cc(OCC(=O)NC(Cc2ccc(Cl)cc2)C(=O)O)c2c(C)c(C)c(=O)oc2c1 (stereo not given)	·	·	–	–	–	92
C[C@@H]1CN([C@H](C)CO)C(=O)CCCn2cc(nn2)CO[C@@H]1CN(C)C	–	–	–	–	–	–
C/C(=N\NC(=O)c1ccc(CSc2nncn2C)cc1)c1ccc(Cl)cc1	–	–	·	–	·	–
Cc1nccn1CC(O)COc1ccc(Cl)cc1Cl (stereo not given)	–	·	–	–	–	31.1
CC(C)NC(=O)N(C)C[C@H]1OCCCC[C@@H](C)Oc2ccc(N(C)C)cc2C(=O)N([C@H](C)CO)C[C@H]1C	–	–	·	–	–	–
O=C(c1ccc(F)cc1)N1CC[C@@H]2[C@H]1c1cc(C3=CCCCC3)ccc1N[C@@H]2CO	–	–	–	·	–	·
COc1ccc2c3c([nH]c2c1)[C@H](CO)N(C(=O)Nc1ccc(F)cc1)CC31CN(CC2CC2)C1	?	–	·	–	·	29
CCCc1cc(=O)oc2cc(C)cc(OCC(=O)NC(Cc3ccc(Cl)cc3)C(=O)O)c12 (stereo not given)	·	·	–	–	–	–
COc1ccc(CC(NC(C)=O)C(=O)NC2CCN(c3nc(C)cc(C)c3C#N)CC2)c(OC)c1 (stereo not given)	·	·	–	·	–	·
COc1ccc(NC(=O)N2[C@@H]3CNC[C@H]2C3c2ccc(-c3ccccc3)cc2)cc1 (stereo not given in full)	–	–	·	·	·	?
COc1ccccc1NC(=O)Nc1nc(CC(=O)N2CCN(c3ccc(F)cc3)CC2)cs1	–	–	–	–	–	40
Cc1noc(C)c1NC(=O)Nc1ccc2c(c1)C(=O)N([C@@H](C)CO)C[C@@H](C)[C@@H](CN(C)S(=O)(=O)c1ccc(F)cc1)O2	–	–	–	–	–	–
CC(C)(C)OC(=O)C[C@H]1C/C=C\C[C@H](CC(=O)N[C@H](CO)Cc2ccccc2)C(=O)N[C@H](C(C)(C)C)COC1=O	–	–	–	–	–	–
OC(C1=CC(=Cc2ccncc2)c2ccccc21)c1ccncc1 (stereo not given)	–	–	–	43	–	–
COc1ccc(OCC(=O)OCC(=O)Nc2cc(S(=O)(=O)N3CCOCC3)ccc2Cl)cc1	–	–	–	42.9	–	–
C[C@@H]1CN([C@@H](C)CO)C(=O)c2cc(NC(=O)c3ccncc3)ccc2O[C@@H](C)CCCCO[C@@H]1CN(C)C(=O)Nc1ccc(C(F)(F)F)cc1	–	–	·	–	·	54.7
O=C(CCCOc1ccccc1)Nc1ccc(S(=O)(=O)N2CCOCC2)cc1	·	·	–	·	–	·
